Source: ChEMBL document CHEMBL1142013, “Tryptamine and homotryptamine-based sulfonamides as potent and selective inhibitors of 15-lipoxygenase” (Bioorg Med Chem Lett, 2005)

Assays:
[1] = target: T1, Polyunsaturated fatty acid lipoxygenase ALOX15 (Oryctolagus cuniculus, UniProt P12530); experiment: Inhibitory concentration against isolated rabbit reticulocyte 15-lipoxygenase measured in the presence of linoleic acid
T1 sequence (P12530 whole entry): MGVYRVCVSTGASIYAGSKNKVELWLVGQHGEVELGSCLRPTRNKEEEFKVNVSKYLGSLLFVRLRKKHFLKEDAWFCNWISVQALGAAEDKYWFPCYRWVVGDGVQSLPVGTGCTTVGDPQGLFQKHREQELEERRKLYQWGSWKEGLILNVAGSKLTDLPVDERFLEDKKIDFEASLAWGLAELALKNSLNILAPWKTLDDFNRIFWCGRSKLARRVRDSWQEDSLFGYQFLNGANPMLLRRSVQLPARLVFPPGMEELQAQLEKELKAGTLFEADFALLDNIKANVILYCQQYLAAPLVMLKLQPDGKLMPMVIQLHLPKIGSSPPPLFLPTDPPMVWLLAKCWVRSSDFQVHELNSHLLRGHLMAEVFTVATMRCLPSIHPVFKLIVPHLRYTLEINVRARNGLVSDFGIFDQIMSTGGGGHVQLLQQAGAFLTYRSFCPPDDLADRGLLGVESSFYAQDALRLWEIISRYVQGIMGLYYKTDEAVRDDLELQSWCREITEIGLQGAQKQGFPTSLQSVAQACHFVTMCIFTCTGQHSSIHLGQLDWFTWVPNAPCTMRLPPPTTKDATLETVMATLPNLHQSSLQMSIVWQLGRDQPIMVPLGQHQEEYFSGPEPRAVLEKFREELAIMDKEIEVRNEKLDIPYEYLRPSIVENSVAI
Summary of the method: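 15-LO was purified from reticulocytes of phenylhydrazine-treated rabbits. Linoleic acid was the substrate. In a colorimetric assay, the 13-HPODE product oxidizes Fe²⁺ under mildly acidic conditions, and IC50 is derived from this. Many values were also checked spectrophotometrically by the rate of diene formation (A₂₃₄).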

[2] = target: T2, Polyunsaturated fatty acid lipoxygenase ALOX12 (Homo sapiens, UniProt P18054); experiment: Inhibitory concentration against human platelet-derived 12-lipoxygenase
T2 sequence (P18054 whole entry): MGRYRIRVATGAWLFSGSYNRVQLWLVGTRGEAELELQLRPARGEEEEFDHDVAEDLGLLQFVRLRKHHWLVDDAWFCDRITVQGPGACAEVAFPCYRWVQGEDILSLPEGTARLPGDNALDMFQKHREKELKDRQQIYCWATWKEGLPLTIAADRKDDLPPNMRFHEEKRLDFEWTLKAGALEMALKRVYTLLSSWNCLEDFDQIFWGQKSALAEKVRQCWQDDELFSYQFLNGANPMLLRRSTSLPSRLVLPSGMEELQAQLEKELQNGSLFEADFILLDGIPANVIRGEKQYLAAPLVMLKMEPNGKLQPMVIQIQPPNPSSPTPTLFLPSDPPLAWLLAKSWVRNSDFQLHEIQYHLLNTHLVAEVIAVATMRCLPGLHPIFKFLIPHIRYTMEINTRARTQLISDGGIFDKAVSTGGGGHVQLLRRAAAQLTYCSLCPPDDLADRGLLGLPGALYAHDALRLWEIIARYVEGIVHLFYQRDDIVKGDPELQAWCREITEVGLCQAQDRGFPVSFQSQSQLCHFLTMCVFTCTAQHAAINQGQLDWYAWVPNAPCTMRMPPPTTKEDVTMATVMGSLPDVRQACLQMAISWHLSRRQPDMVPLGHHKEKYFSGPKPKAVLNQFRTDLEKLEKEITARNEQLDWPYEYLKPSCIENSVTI

[3] = target: T1, Polyunsaturated fatty acid lipoxygenase ALOX15; experiment: Inhibitory concentration against rabbit reticulocyte 15-lipoxygenase with substrate arachidonic acid
Summary of the method: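 Purified rabbit reticulocyte 15-LO, isolated from phenylhydrazine-treated rabbits, with arachidonic acid as the substrate. IC50 comes from a colorimetric read-out in which the 15-HPETE product oxidizes Fe²⁺ under mildly acidic conditions. Many values were also verified by the spectrophotometric diene-formation rate (A₂₃₄).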

[4] = target: T3, Polyunsaturated fatty acid 5-lipoxygenase (Homo sapiens, UniProt P09917); experiment: Inhibitory concentration against human 5-lipoxygenase
T3 sequence (P09917 whole entry): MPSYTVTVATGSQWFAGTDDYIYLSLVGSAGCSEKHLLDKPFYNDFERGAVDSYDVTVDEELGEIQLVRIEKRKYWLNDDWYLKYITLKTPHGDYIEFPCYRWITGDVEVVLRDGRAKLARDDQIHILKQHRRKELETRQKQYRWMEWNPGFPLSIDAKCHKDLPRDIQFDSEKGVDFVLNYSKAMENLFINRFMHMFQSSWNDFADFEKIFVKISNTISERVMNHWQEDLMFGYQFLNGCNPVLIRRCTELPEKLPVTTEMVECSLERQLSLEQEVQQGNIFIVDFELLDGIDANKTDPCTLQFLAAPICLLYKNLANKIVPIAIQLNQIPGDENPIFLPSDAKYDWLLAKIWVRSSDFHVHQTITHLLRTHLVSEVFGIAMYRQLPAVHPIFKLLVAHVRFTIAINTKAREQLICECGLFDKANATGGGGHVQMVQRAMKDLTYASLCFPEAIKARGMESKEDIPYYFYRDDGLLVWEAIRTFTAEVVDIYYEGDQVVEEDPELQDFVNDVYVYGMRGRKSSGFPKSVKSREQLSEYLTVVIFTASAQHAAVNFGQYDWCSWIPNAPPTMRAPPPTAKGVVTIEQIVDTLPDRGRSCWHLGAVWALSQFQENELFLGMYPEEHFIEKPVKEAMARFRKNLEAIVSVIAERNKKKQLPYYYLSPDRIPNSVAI
Summary of the method: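 Recombinant human 5-LO enzyme. Inhibition was followed by oxidation of arachidonic acid as the substrate. IC50 values were determined.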

IC50 [1] [nM] | IC50 [2] [nM] | IC50 [3] [nM] | IC50 [4] [nM] | SMILES
89 | > 10000 | 135 | 3500 | NNC(=O)c1ccc(S(=O)(=O)NCCc2c(-c3cc4ccccc4o3)[nH]c3ccccc23)cc1
37 | > 10000 | 164 | 8900 | CCCCCc1ccc(S(=O)(=O)NCCc2c(-c3ccc(OC)cc3)[nH]c3ccccc23)cc1
